Measured values published in PubChem BioAssay.
The source made the active and inactive calls.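 Rule for the calls, unless noted: active = viability at or under a set limit in both replicates, limit being median viability minus 3 SD (cut at about 48% in these data, passing the limit was not always enough); inconclusive = at or under the limit in just one replicate; inactive = at or above the limit in both replicates.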

Legend:
[1] = Her2 expression decrease, cell viability multiplex – SKBR3 breast tumor cells, AlphaScreen, ATP viability, primary screen (AID 461;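 active = Her2 level under about 52% in both replicate screens, with viability over 70% of control, limit read from the data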;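 for Her2 level: lower value means less Her2 protein in the cells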;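 for viability: percent of carrier control wells set as 100% viability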); settings: SKBR3 Her2 protein level, 18-24 h, measured here: SKBR3 viability, ATP luminescence, at 10 µM
[2] = molecular target: Receptor tyrosine-protein kinase erbB-2 (Homo sapiens) (UniProt P04626); test: as above; settings: 18-24 h, at 10 µM, stronger effect = lower value
[3] = reduced viability of SK-BR-3 breast cancer cells – cell-based, 24 h, human, pilot screen (AID 572;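 active = viability at or below 10% of carrier control in both of two separate runs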;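 note: compound exposure lasted between 18 and 24 h rather than exactly 24 h; 100% = carrier-treated control wells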); settings: SK-BR-3 viability, CellTiter-Glo luminescence, at 10 µM, stronger effect = lower value
[4] = HUVEC growth inhibition – cell-based, human, primary screen (AID 575;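 active = viability at or below 30% in both replicate assays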;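 note: 100% = median of untreated cell wells with 0.1% DMSO on each plate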); settings: HUVEC proliferation, CellTiter-Glo luminescence, 72 h; at 10 µM; stronger effect = lower value
In short: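 system = HUVEC primary cells | amount = 1250 cells/well | buffer or medium = supplemented EBM, 2% fetal bovine serum | dosing = single-point 10 µM, DMSO 0.1% final | times = 72 h compound incubation | detection = CTG luminescence | read-out = % viability relative to median vehicle-well signal on each plate | control set = vehicle and MePR control wells | format = collagen-coated 384-well format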

[5] = H69AR cell proliferation blockers – human, duplicate replicates, primary screen (AID 580); settings: H69AR lung tumor cells viability, ATP luminescence, 72 h; at 10 µM; stronger effect = lower value;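 note: 100% = mean luminescence of untreated wells and 0% = no signal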
[6] = MRP1 drug-resistance reversers in H69AR cells – cell-based, doxorubicin co-treatment, pilot screen (AID 601;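 active = viability loss from added drug above about 55%, and viability with drug at most 40%, in both replicates, limit read from the data, passing the limit was not always enough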); settings: CellTiter-Glo, 72 h, at 10 µM; for differential viability (reversal): stronger effect = higher value
[7] = yeast transport mutant growth inhibition pilot in 384-well plates, post-Golgi transport modulator project (AID 636; in the data active = inhibition above about 31%); settings: absorbance 615 nm, about 18 h, stronger effect = higher value
[8] = growth suppression of yeast trafficking mutant, preliminary HTS, modulators of trafficking downstream of Golgi apparatus project, 1536-format plate, OD 615 nm (AID 637; in the data active = inhibition above about 30%); settings: yeast transport mutant growth, absorbance 615 nm, 18 h; stronger effect = higher value
[9] = H69AR cells + 2 uM doxorubicin, measured here: viability with 2 uM doxorubicin, stronger effect = lower value
[10] = H69AR cells, compound alone cytotoxicity

Receptor tyrosine-protein kinase erbB-2 (Homo sapiens), sequence (P04626 whole entry, looked up): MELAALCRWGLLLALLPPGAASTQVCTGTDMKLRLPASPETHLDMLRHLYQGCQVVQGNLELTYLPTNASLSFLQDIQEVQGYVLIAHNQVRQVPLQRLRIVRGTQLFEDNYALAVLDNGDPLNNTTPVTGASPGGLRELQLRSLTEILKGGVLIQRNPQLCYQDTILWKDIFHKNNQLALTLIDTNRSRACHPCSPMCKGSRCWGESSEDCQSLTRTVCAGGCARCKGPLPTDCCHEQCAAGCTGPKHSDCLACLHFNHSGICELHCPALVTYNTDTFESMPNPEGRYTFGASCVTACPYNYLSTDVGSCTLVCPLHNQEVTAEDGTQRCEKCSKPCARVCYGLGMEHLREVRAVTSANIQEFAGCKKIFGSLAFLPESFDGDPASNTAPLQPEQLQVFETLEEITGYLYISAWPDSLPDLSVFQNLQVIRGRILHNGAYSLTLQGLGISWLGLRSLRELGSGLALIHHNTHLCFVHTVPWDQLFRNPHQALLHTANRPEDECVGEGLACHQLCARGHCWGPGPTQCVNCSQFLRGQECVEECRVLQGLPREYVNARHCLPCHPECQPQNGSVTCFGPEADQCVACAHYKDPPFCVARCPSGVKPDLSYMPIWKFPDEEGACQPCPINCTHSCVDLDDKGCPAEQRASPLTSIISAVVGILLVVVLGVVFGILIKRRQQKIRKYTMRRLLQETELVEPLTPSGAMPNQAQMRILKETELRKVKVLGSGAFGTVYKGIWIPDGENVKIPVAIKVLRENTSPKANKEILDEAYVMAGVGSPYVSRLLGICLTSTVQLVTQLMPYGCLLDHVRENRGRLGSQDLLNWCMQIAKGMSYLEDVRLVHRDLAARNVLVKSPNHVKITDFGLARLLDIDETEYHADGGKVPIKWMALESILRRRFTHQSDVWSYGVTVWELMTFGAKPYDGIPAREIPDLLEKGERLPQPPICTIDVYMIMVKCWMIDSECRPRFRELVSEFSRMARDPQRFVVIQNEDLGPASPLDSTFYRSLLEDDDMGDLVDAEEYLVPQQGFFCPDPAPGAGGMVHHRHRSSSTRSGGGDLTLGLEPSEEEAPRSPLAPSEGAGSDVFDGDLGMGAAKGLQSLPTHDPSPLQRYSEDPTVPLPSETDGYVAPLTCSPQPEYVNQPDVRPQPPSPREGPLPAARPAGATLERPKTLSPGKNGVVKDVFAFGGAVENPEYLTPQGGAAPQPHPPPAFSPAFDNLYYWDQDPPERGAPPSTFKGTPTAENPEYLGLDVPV

SMILES	viability [1] [%]	Her2 level [2]	viability [3]	viability [4]	viability [5]	differential viability (reversal) ([6]; H69AR cells + 2 uM doxorubicin)	viability [6, 9] [%]	viability [6, 10] [%]	inhibition [7]	inhibition [8]
CCOC(=O)C(NC(C)=O)(Nc1ccc(S(=O)(=O)Nc2nccs2)cc1)C(F)(F)F (stereo not given)	120	106% (inactive)	120% (inactive)	102% (inactive)	109% (inactive)	3.07% (inactive)	106	109	0.39% (inactive)	8.57% (inactive)
CCCCOCP(=O)(CCCC)COCCCC	92.5	91.5% (inactive)	92.5% (inactive)	95.3% (inactive)	94.1% (inactive)	5.32% (inactive)	88.8	94.1	-3.12% (inactive)	-0.98% (inactive)
O=S(=O)(NC1CCCC1)c1ccccc1Cl	94.5	97% (inactive)	94.5% (inactive)	87.1% (inactive)	101% (inactive)	2.58% (inactive)	98.4	101	2.73% (inactive)	6.39% (inactive)
COc1ccccc1-c1nc2n(n1)C(c1cccs1)C(C(=O)Nc1cccnc1)=C(C)N2 (stereo not given)	83.5	95.5% (inactive)	83.5% (inactive)	97.9% (inactive)	87.1% (inactive)	0.115% (inactive)	87	87.1	-2.43% (inactive)	-4.92% (inactive)
CCCN1CCN(CCCNC(=O)C2CCCN(c3nc4ccc(OCC)cc4s3)C2)CC1 (stereo not given)	85.5	118% (inactive)	85.5% (inactive)	74.8% (inactive)	87.3% (inactive)	-1.46% (inactive)	88.8	87.3	-5.39% (inactive)	0.83% (inactive)
Cc1nn(-c2ccc(F)cc2)c(C)c1NS(=O)(=O)c1ccc(Cl)cc1	106	85% (inactive)	106% (inactive)	90.9% (inactive)	77% (inactive)	-5.18% (inactive)	82.2	77	-8.27% (inactive)	-2.79% (inactive)
O=c1ccc(S(=O)(=O)N2CCC(Cc3ccccc3)CC2)c[nH]1	86	80.5% (inactive)	86% (inactive)	111% (inactive)	95.3% (inactive)	8.51% (inactive)	86.8	95.3	0.13% (inactive)	-4.33% (inactive)
CCOc1cccc(-c2nnc3sc(COc4ccc(OC)cc4)nn23)c1	72.5	102% (inactive)	72.5% (inactive)	68.3% (inactive)	85.5% (inactive)	-1.33% (inactive)	86.9	85.5	-1.95% (inactive)	-6.39% (inactive)
CCN1CCN(S(=O)(=O)c2ccc(S(=O)(=O)N(CC)Cc3ccccc3)cc2)CC1	98	94% (inactive)	98% (inactive)	82.1% (inactive)	91.9% (inactive)	-7.05% (inactive)	99	91.9	-4.27% (inactive)	-1.13% (inactive)
CSc1ccccc1NC(=O)c1c(Br)cnn1C	89.5	94.5% (inactive)	89.5% (inactive)	79.2% (inactive)	101% (inactive)	6.58% (inactive)	94.2	101	-2.6% (inactive)	-4.44% (inactive)
CCOc1ccc2[nH]c(=O)c(C(c3nnnn3Cc3ccco3)N3CCC(C)CC3)cc2c1 (stereo not given)	80.5	81.5% (inactive)	80.5% (inactive)	82.3% (inactive)	85.7% (inactive)	-1.93% (inactive)	87.7	85.7	-5.34% (inactive)	3.02% (inactive)
Cn1c(=O)n(Cc2ccc(F)cc2)c(=O)c2c1nc1n2CCCN1Cc1ccccc1	88.5	80.5% (inactive)	88.5% (inactive)	78.4% (inactive)	70.1% (inactive)	37.5% (inactive)	32.6	70.1	0% (inactive)	1.33% (inactive)
CN(C(=O)c1ccc2c(=O)n3c(nc2c1)CCCCC3)c1ccccc1	96.5	91% (inactive)	96.5% (inactive)	97.5% (inactive)	102% (inactive)	0.655% (inactive)	101	102	-7.26% (inactive)	2.54% (inactive)
COc1ccc(-n2c(Cc3cccn3C)nnc2SCC(=O)Nc2cccc(OC)c2)cc1	106	97.5% (inactive)	106% (inactive)	80.9% (inactive)	98% (inactive)	0.895% (inactive)	97.1	98	1.79% (inactive)	0% (inactive)
CCOC(=O)c1[nH]c(C)c(C(=O)Nc2ccc(C)c(Cl)c2)c1C	94	88% (inactive)	94% (inactive)	61.4% (inactive)	28.6% (active)	-29% (inactive)	57.6	28.6	-5.53% (inactive)	-2.7% (inactive)
O=C(Cn1nnc(-c2ccccc2)n1)Nc1ccccc1N1CCOCC1	99.5	98% (inactive)	99.5% (inactive)	110% (inactive)	93.3% (inactive)	0.8% (inactive)	92.5	93.3	-7.2% (inactive)	0.66% (inactive)
CCc1nc(NCCCN2CCOCC2)c2oc3ccccc3c2n1	88	95% (inactive)	88% (inactive)	80.3% (inactive)	89.1% (inactive)	0.87% (inactive)	88.2	89.1	-0.13% (inactive)	0.81% (inactive)
N#Cc1c(/N=C/c2ccco2)sc2c1CCC2	99	139% (inactive)	99% (inactive)	85.2% (inactive)	85.7% (inactive)	-1.43% (inactive)	87.1	85.7	-2.76% (inactive)	11.2% (inactive)
CCCCN(C)CCCNC(=O)CC1Oc2ccccc2NC1=O (stereo not given)	86.5	91.5% (inactive)	86.5% (inactive)	104% (inactive)	93.4% (inactive)	-7.03% (inactive)	100	93.4	-4.53% (inactive)	2.95% (inactive)
COc1cccc(CNC(=O)C2CCN(C(=O)N(C)C)CC2)c1	97.5	118% (inactive)	97.5% (inactive)	90% (inactive)	92.2% (inactive)	0.06% (inactive)	92.2	92.2	-0.64% (inactive)	11.8% (inactive)
COC(=O)CC1SCCNC1=O (stereo not given)	92	94% (inactive)	92% (inactive)	103% (inactive)	95.6% (inactive)	5.06% (inactive)	90.6	95.6	5.87% (inactive)	23.7% (inactive)
COc1c(Br)cc2c(C)c(C(=O)O)oc2c1Br	104	102% (inactive)	104% (inactive)	84.2% (inactive)	94.2% (inactive)	4.95% (inactive)	89.3	94.2	1.82% (inactive)	-4.59% (inactive)
CCOC(=O)c1[nH]c(C)c(C(=O)N2CCN(C(=O)c3ccco3)CC2)c1C	88.5	95.5% (inactive)	88.5% (inactive)	98.4% (inactive)	97.8% (inactive)	2.2% (inactive)	95.6	97.8	-11.6% (inactive)	-0.48% (inactive)
Cc1ccc2cc3cc(C(=O)N4CC(C)CC(C)C4)oc3nc2c1 (stereo not given)	108	78.5% (inactive)	108% (inactive)	69.3% (inactive)	89.2% (inactive)	3.71% (inactive)	85.5	89.2	-2.47% (inactive)	-6.35% (inactive)
CCC1c2ccc(C)n2CCN1C(=O)Nc1ccccc1OC (stereo not given)	89.5	69.5% (inactive)	89.5% (inactive)	97.7% (inactive)	78.9% (inactive)	-10.8% (inactive)	89.7	78.9	-6.13% (inactive)	4.59% (inactive)
CCOC(=O)C1CCCN(C(=O)c2cc3c(=O)n4cccc(C)c4nc3n2C)C1 (stereo not given)	106	77% (inactive)	106% (inactive)	108% (inactive)	94.3% (inactive)	5.81% (inactive)	88.4	94.3	-7.3% (inactive)	2.7% (inactive)
Cc1ccc2cc(C(c3nnnn3CC3CCCO3)N3CCCC4(CCCCC4)C3)c(=O)[nH]c2c1 (stereo not given)	107	92.5% (inactive)	107% (inactive)	97.9% (inactive)	85.1% (inactive)	-8.48% (inactive)	93.6	85.1	-7.27% (inactive)	0% (inactive)
Cc1cccc2cc(CN(CC3CCCO3)C(=O)c3cnccn3)c(=O)[nH]c12 (stereo not given)	116	105% (inactive)	116% (inactive)	96.9% (inactive)	85.1% (inactive)	-2.77% (inactive)	87.9	85.1	-1.43% (inactive)	-0.67% (inactive)
CCc1ccc(CN(C)CCc2ccccn2)cc1	108	86% (inactive)	108% (inactive)	106% (inactive)	102% (inactive)	16.7% (inactive)	85.8	102	-5.62% (inactive)	-3.02% (inactive)
